Screens: PubChem BioAssay, several laboratories
Dynein cargo inh: inhibitors of GR-EGFP nuclear translocation, primary screen, dynein cargo transport inhibitor project, imaging, high-content, 3617.4 mouse cells; test concentration mostly 20 µM; stimulated with dexamethasone, 1 µM; hits give low values; z-score, hits read low; 220,000 compounds, 0.47% hits; AID 1381, 2008;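 active = plate z-score of nuclear minus cytoplasmic receptor signal below a set negative limit, without overly bright fluorescence or cell loss, cut at about -3.5 in these data, passing the limit was not always enough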;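 note: z-score of nuclear minus cytoplasmic ring GR-EGFP intensity difference per well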
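Buffer or medium: tetracycline-free induction medium containing charcoal-stripped FBS / Reagent: dexamethasone agonist, 1.0 µM final, for 30 min / Technique: automated 10x imaging of fixed Hoechst-stained cells / Times: induction 48 h, compound 1 h, agonist 30 min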
Mdm2 ligase inh: MDM2-luciferase reporter signal enhancers, primary screen, MDM2 E3 ligase inhibitor project, cell-based, luminescence, 1536-well | E3 ubiquitin-protein ligase Mdm2 (Homo sapiens), Q00987 | cell-based MDM2 ubiquitination luciferase reporter, 2 h; 0 = plate control, 100 = twice control, blank-subtracted | signal enhancement, % at 5 µM | 210,000 compounds, 0.11% hits | AID 1230, 2008;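 active = signal enhancement of 30% or more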;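 note: luminescence tracks abundance of the self-degrading MDM2-luciferase fusion protein; higher signal means inhibition of MDM2 E3 ligase activity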
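Assay system: stable mammalian line carrying autodegrading MDM2–luciferase fusion reporter; amount: 2000 cells seeded into each well; buffer or medium: DMEM; benchmarks: plate control and blank wells; signal: luciferase luminescence; timing: 2 h compound exposure at 37 °C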
Hsp70 activator: Hsp70 transcriptional activators, primary screen, cell-based, HeLa, Hsp70 promoter luciferase, luminescence, 10 µM. HeLa Hsp70 promoter luciferase reporter; scaled: vehicle 0, proteasome-inhibitor control 100%. activation, % at 10 µM. 200,000 compounds, 0.04% hits. AID 1203, 2008;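 active = activation above the mean across all tested compounds plus 3 SD, cutoff set per campaign, cut at about 5.5% in these data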;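 note: 100% = MG132 at 30 µM as the positive control and 0% = DMSO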
S1P3 antag: S1P3 receptor antagonists, primary screen, cell-based; Sphingosine 1-phosphate receptor 3 (Homo sapiens), Q99500; CHO S1P3 NFAT-BLA reporter, FRET fluorescence, antagonist mode; inhibition, % at 4.98 µM; 170,000 compounds, 0.27% hits; AID 485, 2006;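 active = inhibition above the plate cutoff, the mean inhibition of test wells on that plate plus 3 SD, cut at about 28% in these data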;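 note: cells challenged with S1P at its EC80 of 0.8 µM; blue over green emission ratio from cleaved BLA substrate after 4 h stimulation; 0% = S1P-stimulated wells and 100% = unstimulated DMSO-only wells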
Target sequence (Q99500 whole entry, looked up): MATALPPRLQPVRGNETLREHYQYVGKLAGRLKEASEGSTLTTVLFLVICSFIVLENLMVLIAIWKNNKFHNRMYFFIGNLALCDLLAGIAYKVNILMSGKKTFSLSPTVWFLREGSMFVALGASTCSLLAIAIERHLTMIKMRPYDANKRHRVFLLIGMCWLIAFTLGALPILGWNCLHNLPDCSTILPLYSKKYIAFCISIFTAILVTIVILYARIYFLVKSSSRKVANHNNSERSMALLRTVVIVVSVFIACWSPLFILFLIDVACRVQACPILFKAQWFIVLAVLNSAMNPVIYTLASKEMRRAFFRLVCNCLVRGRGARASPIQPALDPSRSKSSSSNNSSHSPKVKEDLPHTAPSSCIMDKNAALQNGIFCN
S1P4 antag: S1P4 receptor antagonists, primary screen, cell-based. Sphingosine 1-phosphate receptor 4 (Homo sapiens), O95977. S1P4-expressing cells, antagonist mode, reporter read-out. AID 1510, 2009. 220,000 compounds, 0.26% hits. inhibition, % at 4.98 µM; in the data active = inhibition above about 29%;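 note: 0% = wells stimulated with agonist and 100% = vehicle wells without agonist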
S1P4 ag: S1P4 receptor agonists, primary screen, cell-based; S1P4-expressing cell line, agonist reporter assay; activation, % at 4.98 µM; 220,000 compounds, 0.35% hits; AID 1509, 2009; in the data active = activation above about 11%;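 note: 0% = DMSO vehicle and 100% = reference agonist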
S1P4 agonist cf: S1P4 receptor agonists, retest, confirmation, cell-based, high throughput | 740 compounds, 7% hits | shares compounds with S1P4 ag | activation, % at 4.98 µM | S1P4 agonist cell-based reporter assay; in the data active = activation above about 12%;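 note: 0% = vehicle and 100% = full reference agonist response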
S1P1 ag: S1P1 receptor agonists, human, counter-screen for S1P4 agonist project, cell-based | shares compounds with S1P4 ag | S1P1 agonist cell-based assay, activation | activation, % at 4.98 µM | 740 compounds, 4% hits; in the data active = activation above about 21%;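 note: 0% = vehicle wells and 100% = reference agonist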
Target sequence (P21453 whole entry, looked up): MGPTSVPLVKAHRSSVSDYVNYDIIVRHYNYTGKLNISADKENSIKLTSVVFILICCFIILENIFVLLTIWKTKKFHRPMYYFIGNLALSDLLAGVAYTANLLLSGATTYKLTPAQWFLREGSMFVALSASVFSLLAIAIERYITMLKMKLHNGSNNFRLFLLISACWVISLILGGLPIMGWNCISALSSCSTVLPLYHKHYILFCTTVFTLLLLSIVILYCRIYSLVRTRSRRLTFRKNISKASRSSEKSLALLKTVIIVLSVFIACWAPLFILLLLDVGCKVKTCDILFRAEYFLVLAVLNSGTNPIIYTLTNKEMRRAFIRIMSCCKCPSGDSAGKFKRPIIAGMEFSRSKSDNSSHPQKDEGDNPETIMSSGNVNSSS
* = called active by the depositor; x = not tested or not shown. An excerpt weighted towards active compounds, which were near 1.3% of everything screened.

SMILES | Dynein cargo inh | Mdm2 ligase inh | Hsp70 activator | S1P3 antag | S1P4 antag | S1P4 ag | S1P4 agonist cf | S1P1 ag
Cc1cccc[n+]1CC(=O)/C=C1\N(C)c2ccccc2C1(C)C | 0.437 | -18.4 | -0.4 | 4.5 | -29.8 | 21.4* | -2.4 | -0.5
Cc1ccc(-n2ncc3c(=O)n(CC(=O)OCc4ccccc4)cnc32)cc1 | -0.18 | 6.4 | 0.3 | -28.0 | -27.8 | 16.9* | -1.8 | -2.4
COc1ccc(-c2nnn(CC(=O)N(CCCN3CCOCC3)C(C(=O)NC3CCCC3)c3ccco3)n2)cc1 (stereo not given) | 0.0472 | 7.4 | 0.1 | -1.2 | -22.8 | 14.5* | -2.5 | -9.2
CNC(=O)c1cccnc1Nc1cccc(C(F)(F)F)c1 | -0.373 | -2.5 | -0.3 | -3.4 | -45.3 | 33.4* | -0.8 | 5.8
CCCC(=O)Nc1ccc(-c2ccc(NC(=O)CCC)cc2)cc1 | 0.412 | -11.2 | -0.1 | -0.9 | -13.5 | 1.8 | x | x
COc1ccc(OCC(O)CNS(=O)(=O)c2ccc(C)cc2)cc1 (stereo not given) | -0.567 | -8.2 | x | 5.7 | 0.0 | 0.4 | x | x
CCNc1nc2nc3ccc(C)cn3c(=O)c2cc1C(=O)NCC1CCCO1 (stereo not given) | -0.914 | -8.4 | 0.3 | -29.0 | -23.0 | 12.9* | 2.3 | 8.4
O=C(O)c1ccccc1C(=O)Nc1ccc(-n2nccc2C(F)(F)F)cc1 | 0.148 | 0.1 | x | -6.3 | -5.1 | 1.9 | x | x
CC(=O)Nc1ccc(Nc2c3c4c(cccc4n(C)c2=O)C(=O)c2ccccc2-3)cc1 | 1.98 | 8.8 | -0.4 | -1.9 | -17.5 | 1.9 | x | x
COc1ccc(OC(C)C(=O)Nc2ccccc2C(F)(F)F)cc1 (stereo not given) | 0.142 | 261.7* | -0.1 | 5.1 | -12.3 | 86.0* | -2.6 | 0.6
Cc1cc(=O)c2ccccc2n1CC(=O)NCc1ccccc1 | -0.229 | 0.4 | -0.5 | 3.2 | -23.8 | 18.6* | -1.3 | -1.6
CN1C=CC=C/C1=C1\SC(=S)N(N)C1=O | 0.34 | -14.1 | 0.0 | -5.2 | -15.3 | 2.7 | x | x
CC(C)c1ccc(/C=C/C(=O)Nc2ccc(CN3CCOCC3)cc2)cc1 | 1.11 | -14.9 | x | -2.9 | -10.2 | -0.2 | x | x
COc1ccccc1C(=O)Nc1nc2cc3c(cc2s1)OCO3 | 2.17 | -2.7 | x | -3.8 | 10.6 | 26.7* | -0.9 | 8.4
Cc1ccc(S(=O)(=O)Nc2cccc3ncccc23)cc1 | -0.00792 | -2.1 | x | -4.5 | -14.4 | 1.0 | x | x
COc1cc(OC)c(N(C)S(=O)(=O)c2cccc(C(=O)Nc3nnc(C4CC4)s3)c2)cc1Cl | 0.371 | x | x | -6.9 | -12.3 | 0.4 | x | x
CC(OC(=O)c1cc2sccc2n1C)C(=O)NCc1cccs1 (stereo not given) | -1.03 | -2.2 | -0.1 | -41.4 | -6.8 | 22.5* | -2.5 | 2.9
N#C/C(=C/c1ccc(N2CCCCCC2)o1)c1cccc(F)c1 | -2.68 | -21.0 | 1.4 | x | 1.0 | -1.4 | x | x
Cc1cc(C)nc(N2CCCC(CCC(=O)NCc3ccc(F)c(F)c3)C2)n1 (stereo not given) | 0.257 | -1.9 | 0.3 | -16.7 | 5.7 | -0.5 | x | x
COc1ccc(N2CCN(C(=O)NCc3ccc(OC)c(Cl)c3)CC2)cc1 | 0.962 | 15.5 | 0.1 | -22.9 | -4.2 | 15.7* | -2.4 | -11.3
CCC(C(=O)OCC(=O)Nc1c(Cl)cccc1Cl)c1ccccc1 (stereo not given) | 0.239 | -9.9 | -0.1 | -3.4 | 12.4 | 15.4* | -0.9 | -2.7
Cc1[nH]n2cnnc2c(=O)c1Br | -0.369 | x | x | -9.7 | 10.6 | -0.6 | x | x
NC(=S)NNC(=O)c1cc(C(F)(F)F)cc(C(F)(F)F)c1 | -0.244 | -5.1 | x | -3.5 | -16.1 | 77.3* | -1.1 | 0.5
Cc1ccc(S(=O)(=O)/N=c2\sccn2C)cc1 | -0.674 | -5.5 | -0.5 | x | -12.6 | -0.1 | x | x
O=C(Nc1ccccc1N1CCN(c2ccccc2)CC1)c1ccccc1 | -0.0315 | -9.0 | 0.1 | 5.2 | 7.3 | -2.0 | x | x
SMILES | Dynein cargo inh | Mdm2 ligase inh | Hsp70 activator | S1P3 antag | S1P4 antag | S1P4 ag | S1P4 agonist cf | S1P1 ag
Cc1cccn2c(=O)c3cc(C(=O)NCc4cccnc4)c(=N)n(C(C)C)c3nc12 | -0.227 | -11.8 | 0.4 | x | -23.8 | 8.0 | x | x
COc1cc(-n2c(=O)c3ccccc3n(Cc3cccc(C)c3)c2=O)cc(OC)c1OC | -0.532 | -8.7 | -0.3 | -26.6 | -0.1 | 31.3* | 2.1 | -2.7
COC(=O)c1c(-n2c(C)cc(C=O)c2C)sc2c1CCCC2 | 0.413 | 11.3 | -0.5 | x | 1.8 | 12.0* | 14.8* | -2.7
O=C(Nc1ccn(Cc2ccccc2)n1)c1cccc(Cn2cc([N+](=O)[O-])cn2)c1 | -0.674 | 9.5 | -0.3 | 6.1 | 0.5 | 12.8* | -1.2 | 1.3
CC(C)C(=O)NC(=S)Nc1ccccc1C(=O)NC1CCCCC1 | -0.687 | -6.1 | -0.3 | 10.9 | -9.5 | 57.9* | -1.4 | 5.6
CC(=O)Nc1ccc(NC(=O)c2oc3cc(C)c(C)cc3c2C)cc1 | -0.565 | -13.5 | -0.3 | -11.1 | -8.7 | 11.6* | -1.8 | -1.0
COc1cc(Cl)c(C)cc1NC(=O)c1ccc(NS(=O)(=O)c2ccc(F)c(F)c2)cc1 | -0.88 | -39.3 | -0.3 | -23.0 | -7.5 | 0.0 | x | x
CCOC(=O)n1ccc(C(=O)Nc2ccccc2F)n1 | -0.768 | -9.2 | 0.2 | -3.0 | 3.2 | 15.9* | -0.3 | -8.9
CN1CCN(Cc2c(O)ccc3cc(-c4ccccn4)c(=O)oc23)CC1 | 0.259 | -12.8 | -0.2 | -4.2 | 11.1 | 18.0* | 9.7 | 7.2
CC(=O)Nc1nc(=O)c2ccccc2s1 | -0.28 | -9.8 | 0.1 | -10.9 | 5.5 | 1.0 | x | x
Cc1c(/C=C/C(=O)c2ccc(Cl)s2)cnn1C | -1.84 | -0.1 | 0.0 | x | -19.4 | 12.8* | -0.8 | 4.0
COc1cccc(CC(NC(C)=O)C(=O)NC2CCN(c3c(Cc4ccccc4)c(C)nc4ncnn34)CC2)c1OC (stereo not given) | 0.344 | -8.7 | -0.2 | -6.7 | -0.8 | 14.2* | -2.6 | -7.7
Cc1nc(Sc2nnnn2C)c2c3c(sc2n1)CCC3 | 0.415 | 4.9 | 0.2 | 13.8 | -8.4 | 11.4* | -4.5 | -16.5
Cc1nnc(SCCn2c(N3CCCCC3)nc3c2c(=O)n(C)c(=O)n3C)s1 | 0.165 | x | -0.2 | -42.5 | -5.5 | 0.2 | x | x
O=C(N/N=C/c1ccccc1O)C(=O)Nc1ccccn1 | 1.15 | -28.2 | -0.3 | -2.7 | -7.6 | 1.7 | x | x
